Source: ChEMBL document CHEMBL5705889, “Novel mutant-selective EGFR kinase inhibitors against EGFR T790M” (Nature, 2009)
Active and inactive are the calls of the source. No cut-off for these calls is given here.

Experiments:
HCC827 = assay: cells; type: functional, cell-based; details: Homo sapiens, HCC827, 72 h
cells = type: functional, cell-based; details: Homo sapiens, Gefitinib-resistant PC9, 72 h
BaF3 [1] = assay: cells; type: functional, cell-based; details: Mus musculus, BaF3, 72 h
BaF3 [2] = assay: cells; type: functional, cell-based; details: Mus musculus, BaF3, 72 h; remark: listed apart in the source
BaF3 [3] = assay: cells; type: functional, cell-based; details: Mus musculus, BaF3, 72 h; remark: listed apart in the source
BaF3 [4] = assay: cells; type: functional, cell-based; details: Mus musculus, BaF3, 72 h; remark: listed apart in the source
BaF3 [5] = assay: cells; type: functional, cell-based; details: Mus musculus, BaF3, 72 h; remark: listed apart in the source
[6] = target: RAC-alpha serine/threonine-protein kinase (Homo sapiens) (UniProt P31749); assay: Inhibition of AKT phosphorylation in human PC9 Gefitinib-resistant (GR) cells at 0.01 to 1 uM incubated for 16 hrs by immunoblot analysis; type: cell-based; details: PC9 Gefitinib-resistant (GR) cell, dose 0.01-1 µM
Sequence of RAC-alpha serine/threonine-protein kinase (Homo sapiens) (P31749 whole entry): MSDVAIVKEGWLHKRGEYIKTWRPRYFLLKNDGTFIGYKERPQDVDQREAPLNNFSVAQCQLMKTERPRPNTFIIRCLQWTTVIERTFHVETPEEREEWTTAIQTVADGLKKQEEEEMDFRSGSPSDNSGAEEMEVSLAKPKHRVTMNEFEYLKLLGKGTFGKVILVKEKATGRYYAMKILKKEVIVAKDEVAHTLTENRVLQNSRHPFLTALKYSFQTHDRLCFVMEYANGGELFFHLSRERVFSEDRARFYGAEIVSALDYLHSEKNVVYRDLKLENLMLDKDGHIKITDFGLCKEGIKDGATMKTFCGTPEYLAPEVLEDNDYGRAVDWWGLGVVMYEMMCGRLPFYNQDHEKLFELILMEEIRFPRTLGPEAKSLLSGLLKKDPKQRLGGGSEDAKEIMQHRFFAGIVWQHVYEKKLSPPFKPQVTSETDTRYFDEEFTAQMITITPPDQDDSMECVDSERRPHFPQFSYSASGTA

[7] = target: RAC-alpha serine/threonine-protein kinase (Homo sapiens) (UniProt P31749); assay: Inhibition of AKT phosphorylation in human NCI-H1975 cells at 0.01 to 1 uM incubated for 16 hrs by immunoblot analysis; type: cell-based; details: dose 0.01-1 µM
[8] = target: Tyrosine-protein kinase Blk (Homo sapiens, UniProt P51451); assay: Binding affinity to BLK (unknown origin) assessed as dissociation constant
Sequence of Tyrosine-protein kinase Blk (P51451 whole entry): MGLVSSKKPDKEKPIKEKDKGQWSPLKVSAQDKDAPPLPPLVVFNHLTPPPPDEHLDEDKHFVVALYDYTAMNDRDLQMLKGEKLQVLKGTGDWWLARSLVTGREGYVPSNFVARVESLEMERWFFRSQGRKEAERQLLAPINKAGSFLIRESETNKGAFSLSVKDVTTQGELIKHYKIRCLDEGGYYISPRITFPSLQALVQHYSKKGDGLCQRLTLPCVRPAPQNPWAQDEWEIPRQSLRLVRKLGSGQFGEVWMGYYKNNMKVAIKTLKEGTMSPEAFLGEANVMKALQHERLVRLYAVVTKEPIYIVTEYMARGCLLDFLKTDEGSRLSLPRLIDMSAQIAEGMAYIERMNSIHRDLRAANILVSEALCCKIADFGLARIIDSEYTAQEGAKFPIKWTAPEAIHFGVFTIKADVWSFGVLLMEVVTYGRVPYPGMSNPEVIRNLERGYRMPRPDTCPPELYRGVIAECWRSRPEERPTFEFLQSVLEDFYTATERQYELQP

[9] = target: Tyrosine-protein kinase BTK (Homo sapiens, UniProt Q06187); assay: Binding affinity to BTK (unknown origin) assessed as dissociation constant
[10] = target: Serine/threonine-protein kinase DCLK3 (Homo sapiens, UniProt Q9C098); assay: Binding affinity to DCAMKL3 (unknown origin) assessed as dissociation constant
Sequence of Serine/threonine-protein kinase DCLK3 (Q9C098 whole entry): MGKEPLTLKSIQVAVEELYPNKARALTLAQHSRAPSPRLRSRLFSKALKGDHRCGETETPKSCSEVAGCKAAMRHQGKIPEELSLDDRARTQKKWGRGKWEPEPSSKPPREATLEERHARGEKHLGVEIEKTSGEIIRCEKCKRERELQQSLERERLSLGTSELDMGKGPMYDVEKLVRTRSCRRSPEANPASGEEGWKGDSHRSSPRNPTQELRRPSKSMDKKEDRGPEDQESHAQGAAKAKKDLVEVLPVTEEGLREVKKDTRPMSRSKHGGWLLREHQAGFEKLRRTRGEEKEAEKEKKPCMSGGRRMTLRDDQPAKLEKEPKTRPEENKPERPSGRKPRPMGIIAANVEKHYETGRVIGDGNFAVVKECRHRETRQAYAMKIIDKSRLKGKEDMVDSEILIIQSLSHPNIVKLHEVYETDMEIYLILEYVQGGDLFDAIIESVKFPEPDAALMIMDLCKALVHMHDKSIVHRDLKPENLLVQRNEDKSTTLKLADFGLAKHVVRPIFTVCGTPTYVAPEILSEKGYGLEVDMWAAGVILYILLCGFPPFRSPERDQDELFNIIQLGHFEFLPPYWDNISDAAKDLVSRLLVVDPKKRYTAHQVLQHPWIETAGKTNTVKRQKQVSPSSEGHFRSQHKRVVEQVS

[11] = target: Receptor-type tyrosine-protein kinase FLT3 (Homo sapiens, UniProt P36888, D835Y); assay: Binding affinity to FLT3 D835Y mutant (unknown origin) assessed as dissociation constant
eIF-2-alpha kinase GCN2 = eIF-2-alpha kinase GCN2 (Homo sapiens, UniProt Q9P2K8); assay: Binding affinity to GCN2 (unknown origin) assessed as dissociation constant
Sequence of eIF-2-alpha kinase GCN2 (Q9P2K8 whole entry): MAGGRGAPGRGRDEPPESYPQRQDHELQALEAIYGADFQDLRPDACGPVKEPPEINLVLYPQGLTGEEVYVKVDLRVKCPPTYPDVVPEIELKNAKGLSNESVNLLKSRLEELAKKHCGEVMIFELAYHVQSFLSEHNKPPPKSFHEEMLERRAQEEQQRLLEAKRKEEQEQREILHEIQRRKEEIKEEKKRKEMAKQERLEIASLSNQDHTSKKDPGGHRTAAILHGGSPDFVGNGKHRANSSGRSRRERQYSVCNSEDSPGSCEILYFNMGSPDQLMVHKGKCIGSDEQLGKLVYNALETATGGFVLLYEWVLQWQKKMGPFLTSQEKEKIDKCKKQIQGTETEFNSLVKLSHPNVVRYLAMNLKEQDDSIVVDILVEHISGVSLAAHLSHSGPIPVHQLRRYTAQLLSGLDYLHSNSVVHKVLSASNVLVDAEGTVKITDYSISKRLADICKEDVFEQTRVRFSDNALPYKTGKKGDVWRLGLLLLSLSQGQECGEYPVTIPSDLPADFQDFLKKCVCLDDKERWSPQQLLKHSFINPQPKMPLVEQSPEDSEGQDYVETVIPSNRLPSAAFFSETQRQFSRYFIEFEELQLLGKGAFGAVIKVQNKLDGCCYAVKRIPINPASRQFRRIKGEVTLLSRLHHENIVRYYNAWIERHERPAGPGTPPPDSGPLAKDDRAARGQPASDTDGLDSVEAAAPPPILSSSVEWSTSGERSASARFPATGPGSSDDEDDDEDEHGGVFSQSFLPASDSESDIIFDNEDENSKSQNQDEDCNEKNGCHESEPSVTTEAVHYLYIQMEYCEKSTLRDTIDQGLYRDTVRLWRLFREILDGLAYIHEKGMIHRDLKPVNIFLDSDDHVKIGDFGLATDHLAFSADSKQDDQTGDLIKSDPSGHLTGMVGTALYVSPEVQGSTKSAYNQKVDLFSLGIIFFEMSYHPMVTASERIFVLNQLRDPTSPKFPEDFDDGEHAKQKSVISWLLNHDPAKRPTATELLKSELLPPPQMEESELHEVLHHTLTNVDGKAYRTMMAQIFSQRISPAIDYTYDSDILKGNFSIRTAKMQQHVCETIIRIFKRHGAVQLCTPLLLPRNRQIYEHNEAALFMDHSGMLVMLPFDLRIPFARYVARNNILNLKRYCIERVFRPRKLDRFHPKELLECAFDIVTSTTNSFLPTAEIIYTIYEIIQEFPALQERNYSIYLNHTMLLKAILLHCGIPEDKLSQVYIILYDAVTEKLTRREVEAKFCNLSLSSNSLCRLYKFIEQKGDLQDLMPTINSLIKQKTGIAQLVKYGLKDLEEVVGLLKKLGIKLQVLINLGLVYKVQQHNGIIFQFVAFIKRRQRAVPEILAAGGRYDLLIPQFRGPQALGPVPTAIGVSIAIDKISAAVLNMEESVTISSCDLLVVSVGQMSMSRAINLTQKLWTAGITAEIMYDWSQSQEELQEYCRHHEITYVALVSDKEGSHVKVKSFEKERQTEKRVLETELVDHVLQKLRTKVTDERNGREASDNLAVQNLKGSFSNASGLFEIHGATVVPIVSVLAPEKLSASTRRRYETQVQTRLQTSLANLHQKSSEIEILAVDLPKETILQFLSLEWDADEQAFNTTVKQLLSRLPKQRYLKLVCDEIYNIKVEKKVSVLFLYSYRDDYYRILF

[12] = target: Serine/threonine-protein kinase PLK4 (Homo sapiens, UniProt O00444); assay: Binding affinity to PLK4 (unknown origin) assessed as dissociation constant
Sequence of Serine/threonine-protein kinase PLK4 (O00444 whole entry): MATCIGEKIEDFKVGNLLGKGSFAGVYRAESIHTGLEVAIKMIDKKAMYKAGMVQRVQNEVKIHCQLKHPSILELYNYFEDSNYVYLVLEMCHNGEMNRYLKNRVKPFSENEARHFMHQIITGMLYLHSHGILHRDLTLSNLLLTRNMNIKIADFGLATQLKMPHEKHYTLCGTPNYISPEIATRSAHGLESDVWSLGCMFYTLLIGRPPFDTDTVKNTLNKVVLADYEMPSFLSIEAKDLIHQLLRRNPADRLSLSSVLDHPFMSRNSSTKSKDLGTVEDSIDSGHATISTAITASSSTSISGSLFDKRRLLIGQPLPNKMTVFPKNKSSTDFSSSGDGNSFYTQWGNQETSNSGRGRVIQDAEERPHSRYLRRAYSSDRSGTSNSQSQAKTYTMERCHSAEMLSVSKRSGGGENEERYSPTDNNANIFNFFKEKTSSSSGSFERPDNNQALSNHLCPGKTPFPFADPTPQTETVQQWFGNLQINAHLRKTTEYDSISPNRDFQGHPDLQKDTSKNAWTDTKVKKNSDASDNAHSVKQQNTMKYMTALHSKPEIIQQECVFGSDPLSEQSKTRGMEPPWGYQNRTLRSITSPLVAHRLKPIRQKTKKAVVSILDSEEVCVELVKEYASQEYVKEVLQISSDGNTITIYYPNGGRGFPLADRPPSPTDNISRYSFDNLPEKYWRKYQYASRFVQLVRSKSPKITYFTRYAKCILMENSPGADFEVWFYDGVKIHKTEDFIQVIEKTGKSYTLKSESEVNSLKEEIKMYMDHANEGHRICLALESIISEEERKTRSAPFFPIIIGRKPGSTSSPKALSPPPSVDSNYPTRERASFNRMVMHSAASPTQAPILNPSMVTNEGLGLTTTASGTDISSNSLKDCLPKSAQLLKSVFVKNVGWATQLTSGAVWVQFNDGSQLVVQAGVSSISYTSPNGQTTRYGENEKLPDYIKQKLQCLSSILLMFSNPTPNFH

[13] = AUC(0 to t) in mouse at 1 mg/kg, iv administered as single dose; type: ADME, organism-based; details: in vivo
[14] = AUC(0 to infinity) in mouse at 1 mg/kg, iv administered as single dose; type: ADME, organism-based; details: in vivo
[15] = Clearance in mouse at 1 mg/kg, iv administered as single dose; type: ADME, organism-based; details: in vivo
[16] = Tmax in mouse at 10 mg/kg, po administered as single dose; type: ADME, organism-based; details: in vivo
[17] = AUC(0 to t) in mouse at 10 mg/kg, po administered as single dose; type: ADME, organism-based; details: in vivo
[18] = Half-life in mouse at 10 mg/kg, po administered as single dose; type: ADME, organism-based; details: in vivo
[19] = Drug concentration in mouse plasma at 1 mg/kg, iv administered as single dose and measured after 2 hrs; type: ADME, organism-based
[20] = Drug concentration in mouse plasma at 1 mg/kg, iv administered as single dose and measured after 8 hrs; type: ADME, organism-based
[21] = Drug concentration in mouse plasma at 10 mg/kg, po administered as single dose and measured after 0.5 hrs; type: ADME, organism-based
[22] = Drug concentration in mouse plasma at 10 mg/kg, po administered as single dose and measured after 1 hrs; type: ADME, organism-based
[23] = Drug concentration in mouse plasma at 10 mg/kg, po administered as single dose and measured after 2 hrs; type: ADME, organism-based
[24] = Drug concentration in mouse plasma at 10 mg/kg, po administered as single dose and measured after 4 hrs; type: ADME, organism-based
[25] = Toxicity in mouse harboring EGFR del E746_A750/T790M mutant assessed as effect on total white blood cell count at 25 mg/kg administered via gavage for 2 weeks; type: organism-based; details: in vivo, po, 336 h
In short: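 Inducible bitransgenic tumor mice gavaged daily, 25 mg/kg, vehicle NMP (10% 1-methyl-2-pyrrolidinone, 90% PEG-300), compared against vehicle-treated mice; weight, serum creatine and total white blood cell count monitored during the study.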

Mus musculus [26] = assay: In vivo inhibition of EGFR phosphorylation in transgenic mouse harboring EGFR del E746_A750/T790M mutant at 2.5 to 25 mg/kg administered as two doses separated by 16 hours by immunoblot analysis; type: functional, organism-based; details: dose 2.5-25 mg/kg
In short: (§1)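 Transgenic mice gavaged with compound in 10% 1-methyl-2-pyrrolidinone:90% PEG-300 vehicle; phosphorylation assessed in tissue by immunoblotting per standard protocols.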

Mus musculus [27] = assay: In vivo inhibition of EGFR phosphorylation in transgenic mouse harboring EGFR L858R/T790M mutant at 2.5 to 25 mg/kg administered as two doses separated by 16 hours by immunoblot analysis; type: functional, organism-based; details: dose 2.5-25 mg/kg
Mus musculus [28] = assay: In vivo inhibition of AKT phosphorylation in transgenic mouse harboring EGFR L858R/T790M mutant at 2.5 to 25 mg/kg administered as two doses separated by 16 hours by immunoblot analysis; type: functional, organism-based; details: dose 2.5-25 mg/kg
Mus musculus [29] = assay: In vivo inhibition of ERK1/2 phosphorylation in transgenic mouse harboring EGFR L858R/T790M mutant at 2.5 to 25 mg/kg administered as two doses separated by 16 hours by immunoblot analysis; type: functional, organism-based; details: dose 2.5-25 mg/kg
In short: as §1

Mus musculus [30] = assay: In vivo antitumor activity in transgenic mouse harboring EGFR Del19/T790M mutant assessed as tumor regression at 25 mg/kg, administered via gavage for 2 weeks; type: functional, organism-based
In short: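 Inducible bitransgenic mice carrying EGFR T790M/L858R or exon19 deletion-T790M were dosed by daily gavage at 25mg/kg. The vehicle was 10% 1-methyl-2-pyrrolidinone:90% PEG-300, and the control group received vehicle alone. Tumor response was followed by MRI scanning.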

Mus musculus [31] = assay: Invivo antitumor activity in transgenic mouse harboring EGFR del19/T790M mutant assessed as increase in fibrosis at 25 mg/kg administered via gavage for 2 weeks by H&E staining based analysis; type: functional, organism-based
In short: (§2)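 EGFR-TL (L858R/T790M) or exon19 deletion-T790M (TD) inducible bitransgenic mice dosed by oral gavage daily at 25 mg/kg; vehicle 10% 1-methyl-2-pyrrolidinone:90% PEG-300. Tumors followed by MRI; lung histology by standard protocols.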

Mus musculus [32] = assay: Invivo antitumor activity in transgenic mouse harboring EGFR del19/T790M mutant assessed as remodelling/scarring at 25 mg/kg administered via gavage for 2 weeks by H&E staining based analysis; type: functional, organism-based
In short: as §2

Mus musculus [33] = assay: Invivo antitumor activity in transgenic mouse harboring EGFR L858R/T790M mutant assessed as decrease in cellularity at 25 mg/kg administered via gavage for 2 weeks by H&E staining based analysis; type: functional, organism-based
In short: as §2

Mus musculus [34] = assay: Invivo antitumor activity in transgenic mouse harboring EGFR L858R/T790M mutant assessed as increase in fibrosis at 25 mg/kg administered via gavage for 2 weeks by H&E staining based analysis; type: functional, organism-based
In short: as §2

[35] = target: Tyrosine-protein kinase Tec (Homo sapiens) (UniProt P42680); assay: Inhibition of TEC (unknown origin)
Sequence of Tyrosine-protein kinase Tec (Homo sapiens) (P42680 whole entry, looked up): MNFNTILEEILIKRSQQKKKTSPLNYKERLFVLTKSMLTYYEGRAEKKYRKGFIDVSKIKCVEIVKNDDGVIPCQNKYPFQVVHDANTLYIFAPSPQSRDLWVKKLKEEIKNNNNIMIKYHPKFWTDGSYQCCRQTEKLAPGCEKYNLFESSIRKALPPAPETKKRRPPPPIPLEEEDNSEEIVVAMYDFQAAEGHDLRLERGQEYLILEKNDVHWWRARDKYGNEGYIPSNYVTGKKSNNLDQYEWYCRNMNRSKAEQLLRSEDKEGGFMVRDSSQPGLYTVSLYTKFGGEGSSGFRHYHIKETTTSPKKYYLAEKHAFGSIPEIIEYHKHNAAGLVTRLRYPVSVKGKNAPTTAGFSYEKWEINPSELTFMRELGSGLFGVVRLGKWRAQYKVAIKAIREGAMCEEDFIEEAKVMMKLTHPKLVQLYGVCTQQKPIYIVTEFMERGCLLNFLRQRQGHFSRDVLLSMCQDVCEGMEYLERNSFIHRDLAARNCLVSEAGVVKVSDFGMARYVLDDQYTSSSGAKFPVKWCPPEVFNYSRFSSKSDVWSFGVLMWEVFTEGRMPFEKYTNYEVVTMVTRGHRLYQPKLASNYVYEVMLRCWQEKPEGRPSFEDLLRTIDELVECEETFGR

IC50 (HCC827): 5 nM
IC50 (cells): 47 nM
IC50 (BaF3 [1]): > 3300 nM
IC50 (BaF3 [2]): 3 nM
IC50 (BaF3 [3]): 2 nM
IC50 (BaF3 [4]): 157 nM
IC50 (BaF3 [5]): 619 nM
inhibition [6]: Active
inhibition [7]: Active
Kd [8]: 220 nM
Kd [9]: 36 nM
Kd [10]: 910 nM
Kd [11]: 33 nM
Kd (eIF-2-alpha kinase GCN2): 140 nM
Kd [12]: 100 nM
AUC(0-t) [13]: 956 ng·h/mL
AUC(0-inf) [14]: 976 ng·h/mL
clearance [15]: 17.1 mL/min/kg
Tmax [16]: 0.25 h
AUC(0-t) [17]: 2390 ng·h/mL
half-life [18]: 2.46 h
concentration at 2 h [19]: 80.4 ng/mL
concentration at 8 h [20]: 8 ng/mL
concentration at 0.5 h [21]: 397 ng/mL
concentration at 1 h [22]: 340 ng/mL
concentration at 2 h [23]: 422 ng/mL
concentration at 4 h [24]: 214 ng/mL
inhibition [35]: Active
SMILES: C=CC(=O)Nc1cccc(Oc2nc(Nc3ccc(N4CCN(C)CC4)cc3OC)ncc2Cl)c1
Activity [25]: Non-Toxic
inhibition (Mus musculus [26]): Active
inhibition (Mus musculus [27]): Active
inhibition (Mus musculus [28]): Active
inhibition (Mus musculus [29]): Active
Activity (Mus musculus [30]): Active
Activity (Mus musculus [31]): Active
Activity (Mus musculus [32]): Active
Activity (Mus musculus [33]): Active
Activity (Mus musculus [34]): Active
